Here are results for 24 compounds from ChEMBL document CHEMBL4354806, “Discovery of an Orally Bioavailable Pan αv Integrin Inhibitor for Idiopathic Pulmonary Fibrosis” (J Med Chem, 2019).

The target in one series is Integrin alpha-V/beta-6 (Homo sapiens, UniProt P06756+P18564). The series is described as follows: Inhibition of recombinant human integrin alphaV (31 to 992 residues) beta6 (22 to 707 residues) expressed in CHO cells preincubated for 15 mins followed by Cy3B-RGD probe addition and measured after 2 hrs by fluorescence polarization assay. In short, it runs like this: (§1)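 Soluble purified human integrins from CHO cells, with 1 nM Cy3B-RGD probe, in 25 mM HEPES, 150 mM NaCl, 1 mM CHAPS, pH 7.4, at 20-22 °C. Final protein and cation: αvβ3 1 nM with 0.4 mM MgCl₂; αvβ5 4 nM with 0.1 mM MnCl₂; αvβ6 8 nM with MgCl₂; αvβ8 8 nM with MnCl₂. Read-out was polarization. pIC50 is mean ± SEM over test occasions.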

In a further series the target is Integrin alpha-V/beta-3 (Homo sapiens, UniProt P05106+P06756). Put plainly: Inhibition of recombinant human integrin alphaV (31 to 992 residues) beta3 (27 to 718 residues) expressed in CHO cells preincubated for 15 mins followed by Cy3B-RGD probe addition and measured after 2 hrs by fluorescence polarization assay. An outline of the steps:
as §1

The nature of series [1]: Inhibition of recombinant human integrin alphaV (31 to 992 residues) beta5 (24 to 719 residues) expressed in CHO cells preincubated for 15 mins followed by Cy3B-RGD probe addition and measured after 2 hrs by fluorescence polarization assay. In short, it runs like this: as §1
Series [2] can be described thus: Inhibition of recombinant human integrin alphaV (31 to 992 residues) beta8 (43 to 684 residues) expressed in CHO cells preincubated for 15 mins followed by Cy3B-RGD probe addition and measured after 2 hrs by fluorescence polarization assay. An outline of the steps:
as §1

Series [3] is described as follows: Clearance in CD rat at 1 mg/kg, iv and 1 mg/kg, po measured up to 24 hrs by LC-MS/MS analysis. Type of series: ADME, organism-based. Conditions: in vivo. In short, it runs like this: (§2)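 Two male CD rats per arm. IV: 1 mg/kg bolus via femoral vein in DMSO:PEG200:water (5:45:50). PO: 1 mg/kg by gavage in 0.5% methyl cellulose/0.2% Tween 80. Blood was taken by tail-vein cannula to 7 h and by venipuncture to 24 h. Plasma was extracted with acetonitrile plus internal standard, and drug measured by LC-MS/MS.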

A short description of series [4]: Volume of distribution at steady state in CD rat at 1 mg/kg, iv and 1 mg/kg, po measured up to 24 hrs by LC-MS/MS analysis. Type of series: ADME, organism-based. Conditions: in vivo, read-out: Vdss. In short, it runs like this:
as §2

Series [5] in a line: Half life in CD rat at 1 mg/kg, iv and 1 mg/kg, po measured up to 24 hrs by LC-MS/MS analysis. It counts as ADME, organism-based. The following applies: in vivo. An outline of the steps: as §2
A short description of series [6]: Oral bioavailability in CD rat at 1 mg/kg administered via gavage up to 24 hrs by LC-MS/MS analysis. The following applies: in vivo. Type of series: ADME, organism-based. An outline of the steps: as §2
The nature of series [7]: Permeability of the compound in pH 7.4 phosphate buffer measured after 3 hrs by artificial membrane permeability assay based LC-MS analysis. The following applies: PAMPA, read-out: permeability. It counts as ADME. An outline of the steps: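 Bilayer of 1.8% egg phosphatidylcholine and 1% cholesterol in n-decane on filter inserts. Phosphate buffer was 50 mM Na₂HPO₄ with 0.5% hydroxypropyl-β-cyclodextrin, pH 7.4. Compound was added to the donor (bottom) well and incubated 3 h at room temperature. Donor and acceptor concentrations were measured by liquid chromatography.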

Each structure is given as a SMILES string.

Regarding `O=C(O)C[C@@H](Nc1ccc(OCCc2ccc3c(n2)NCCC3)nn1)c1cccc(Cl)c1`, the IC50 at Integrin alpha-V/beta-6 was 794 nM; at Integrin alpha-V/beta-3, 158 nM. The values for the pIC50 in [1] and in [2] were 7.9 and 5.7, respectively.
The matching figures for `O=C(O)C[C@H](Nc1ccc(OCCc2ccc3c(n2)NCCC3)nn1)c1cccc(Cl)c1`: 6.31 nM, 0.794 nM, 8.9 and 8.1.
For the compound `O=C(O)CC(Nc1ccc(OCCc2ccc3c(n2)NCCC3)nc1)c1cccc(Cl)c1` (racemic), the figures for the IC50 at Integrin alpha-V/beta-6 and at Integrin alpha-V/beta-3 were 398 nM and 12.6 nM, respectively. In addition, the pIC50 in series [1] is 7.8; in series [2], 6.
`O=C(O)CC(Nc1cnc(OCCc2ccc3c(n2)NCCC3)nc1)c1cccc(Cl)c1` (racemic): the IC50 was 631 nM on Integrin alpha-V/beta-6 and 50.1 nM at Integrin alpha-V/beta-3. Also, the pIC50 stood at 7.3 in [1] and 5.6 in series [2].
The like results for `O=C(O)CC(Nc1cnc(OCCc2ccc3c(n2)NCCC3)nc1)c1ccc(Cl)cc1` (racemic) were, in that order, 251 nM, 7.94 nM, 8.2 and 6.1.
The like results for `O=C(O)CC(Nc1ccc(OCCc2ccc3c(n2)NCCC3)cn1)c1ccc(CN2CCOCC2)cc1` (racemic) were, in that order, 31.6 nM, 3.16 nM, 8.2 and 6.9.
The like results for `O=C(O)CC(Nc1ccc(OCCc2ccc3c(n2)NCCC3)cn1)c1ccc(Oc2ccccc2)cc1` (racemic) were, in that order, 12.6 nM, 2 nM, 8.5 and 7.1.
With `O=C(O)CC(Nc1ccc(OCCc2ccc3c(n2)NCCC3)cn1)c1cccc(CN2CCOCC2)c1` (racemic), the IC50 was 63.1 nM on Integrin alpha-V/beta-6 and 3.98 nM at Integrin alpha-V/beta-3. Also, the negative logarithm of the IC50 (pIC50) is 8.5 in series [1] and 7.2 in [2].
The matching figures for `O=C(O)CC(Nc1ccc(OCCc2ccc3c(n2)NCCC3)cn1)c1cc(C2CC2)cc(C2CC2)c1` (racemic): 316 nM, 126 nM, 7 and 6.9.
The matching figures for `O=C(O)CC(Nc1ccc(OCCc2ccc3c(n2)NCCC3)nc1)c1ccc(Cl)cc1` (racemic): 1000 nM, 39.8 nM, 7.3 and 5.6.
Turning to `O=C(O)CC(Nc1ccc(OCCc2ccc3c(n2)NCCC3)cc1)c1cccc(F)c1` (racemic), the IC50 on Integrin alpha-V/beta-6 is 100 nM; on Integrin alpha-V/beta-3, 2 nM. For the same compound, the pIC50 in series [1] was determined as 8.8; in series [2] it was 6.4.
The like results for `O=C(O)CC(Nc1ccc(OCCc2ccc3c(n2)NCCC3)cn1)c1cccc(Br)c1` (racemic) were, in that order, 31.6 nM, 5.01 nM, 8.4 and 7.2.
The like results for `O=C(O)CC(Nc1ccc(OCCc2ccc3c(n2)NCCC3)nn1)c1cccc(Cl)c1` (racemic) were, in that order, 20 nM, 3.16 nM, 8.5 and 7.6.
On to `O=C(O)CC(Nc1ncc(OCCc2ccc3c(n2)NCCC3)cn1)c1ccc(Cl)cc1` (racemic), for which the IC50 on Integrin alpha-V/beta-6 is 126 nM; on Integrin alpha-V/beta-3 it was 1.26 nM. For the same compound, the negative logarithm of the IC50 (pIC50) came to 9 in [1] and 7.2 in [2].
The like results for `O=C(O)CC(Nc1cnc(OCCc2ccc3c(n2)NCCC3)cn1)c1ccc(Cl)cc1` (racemic) were, in that order, 19500 nM, 12600 nM, 4.9 and 4.5.
The matching figures for `O=C(O)CC(Nc1ccc(OCCc2ccc3c(n2)NCCC3)cn1)c1ccc(C(F)(F)F)cc1` (racemic): 79.4 nM, 7.94 nM, 8.1 and 6.7.
For `O=C(O)CC(Nc1ccc(OCCc2ccc3c(n2)NCCC3)cn1)c1cccc(Cl)c1` (racemic), the IC50 on Integrin alpha-V/beta-6 is 50.1 nM; at Integrin alpha-V/beta-3 it was 6.31 nM. The pIC50 in series [1] was 8.2; in [2], 7.1.
The matching figures for `O=C(O)CC(Nc1ccc(OCCc2ccc3c(n2)NCCC3)nn1)c1ccc(Cl)cc1` (racemic): 25.1 nM, 2 nM, 8.5 and 7.5.
The matching figures for `O=C(O)CC(Nc1ncc(OCCc2ccc3c(n2)NCCC3)cn1)c1cccc(Cl)c1` (racemic): 158 nM, 5.01 nM, 8.3 and 6.6.
Take `O=C(O)CC(Nc1ccc(OCCc2ccc3c(n2)NCCC3)cn1)c1cccc(F)c1` (racemic): the half-maximal inhibitory concentration (IC50) is 79.4 nM on Integrin alpha-V/beta-6 and 2.51 nM on Integrin alpha-V/beta-3. Also, the negative logarithm of the IC50 (pIC50) was found to be 8.4 in series [1] and 6.8 in series [2].
Consider `O=C(O)CC(Nc1ccc(OCCc2ccc3c(n2)NCCC3)cn1)c1cccc(C2CC2)c1` (racemic), for which the results for the IC50 on Integrin alpha-V/beta-6 and on Integrin alpha-V/beta-3 were 15.8 nM and 3.98 nM, respectively. The pIC50 in [1] is on record as 8.4; in series [2] it was 7.4. Also, the clearance in [3] was determined as 8 mL/min/kg. Further, in [4], the Vd was determined as 0.5 L/kg. This compound showed a half-life in series [5] of 1.8 h. For the same compound, the bioavailability in [6] is 98%. Moreover, in series [7], the Papp at 3 h is 8 ×10⁻⁶ cm/s.
`O=C(O)CC(Cc1ccc(OCCc2ccc3c(n2)NCCC3)cc1)c1ccccc1` (racemic): the half-inhibitory concentration (IC50) was 1260 nM on Integrin alpha-V/beta-6 and 2 nM at Integrin alpha-V/beta-3. Further, the values for the pIC50 in series [1] and in [2] were 8.7 and 5.8, respectively.
The matching figures for `O=C(O)CC(Nc1ccc(OCCc2ccc3c(n2)NCCC3)cn1)c1ccc(Cl)cc1` (racemic): 39.8 nM, 3.16 nM, 8.4 and 6.9.
On to `O=C(O)CC(Nc1cnc(OCCc2ccc3c(n2)NCCC3)cn1)c1cccc(Cl)c1` (racemic), for which the 50% inhibitory concentration (IC50) is 12600 nM on Integrin alpha-V/beta-6 and 5010 nM at Integrin alpha-V/beta-3. In addition, the pIC50 came out at 5.3 in [1] and 4.9 in [2].
